Assay [1] deals with T1, GABARAP ATG8 (Homo sapiens, UniProt O95166). Kind of assay: FP saturation. Type of assay: binding.
Assay [2] addresses T2, MAP1LC3A ATG8 (Homo sapiens, UniProt Q9H492). Kind of assay: FP saturation. It is filed as binding.
In the next assay the target is NCK1 SH2 (Homo sapiens, UniProt P16333). Kind of assay: FP saturation. Type of assay: binding.
Assay [3] concerns the target T3, GABARAPL2 ATG8 (Homo sapiens, UniProt P60520). Kind of assay: FP saturation. It is filed as binding. A digest of the protocol:
(§1)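 GST-tagged domains were expressed in E. coli BL21-Gold (DE3) (IPTG induction, 16 h at 18°C) and purified on glutathione beads. The tag was removed with thrombin, and domains were dialysed into 50 mM sodium phosphate pH 7.4 with 1 mM DTT. Probes were FITC-ATG9A4–14 (AP2 μ2) and FITC-SQSTM1335–344 (ATG8 domains). 5 nM labelled peptide was mixed with an equal volume of a protein dilution series at room temperature and read without preincubation. KD came from a quadratic fit, in technical triplicates.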

The target of another assay is T4, AP2 μ2 (Homo sapiens, UniProt Q96CW1).
T4 sequence (Q96CW1 160-435): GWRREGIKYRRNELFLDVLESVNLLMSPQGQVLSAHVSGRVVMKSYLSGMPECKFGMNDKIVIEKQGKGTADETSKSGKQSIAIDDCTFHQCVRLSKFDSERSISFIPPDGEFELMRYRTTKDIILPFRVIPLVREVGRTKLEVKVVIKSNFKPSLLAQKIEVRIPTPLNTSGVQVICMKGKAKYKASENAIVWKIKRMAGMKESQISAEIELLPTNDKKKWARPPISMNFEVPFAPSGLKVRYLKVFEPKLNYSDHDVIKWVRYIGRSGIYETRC
Kind of assay: FP saturation. Type of assay: binding. A digest of the protocol: as §1

The target of the next assay is FYN SH2 (Homo sapiens, UniProt P06241). Kind of assay: FP saturation. Type of assay: binding. A digest of the protocol: (§2)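 The SH2 domain was expressed GST-tagged in E. coli. The tag was cleaved with HRV 3C and the protein dialysed into 50 mM sodium phosphate pH 7.4 with 1 mM DTT. KD came from a quadratic fit, in technical triplicates.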
The target of assay [4] is T5, MAP1LC3B ATG8 (Homo sapiens, UniProt Q9GZQ8). Kind of assay: FP saturation. It is filed as binding. A digest of the protocol:
as §1

A further assay has as its target LYN SH2 (Homo sapiens, UniProt P07948). Kind of assay: FP saturation. Type of assay: binding. A digest of the protocol: as §2
Another assay concerns the target T6, DOK1 PTB (Homo sapiens, UniProt Q99704).
T6 sequence (Q99704 151-256): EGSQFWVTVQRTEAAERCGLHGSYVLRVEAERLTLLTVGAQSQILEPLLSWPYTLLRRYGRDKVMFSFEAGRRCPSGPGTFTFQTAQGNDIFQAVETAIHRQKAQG
Kind of assay: FP saturation. Type of assay: binding. A digest of the protocol:
(§3)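 Direct FP saturation used GST-tagged PTB domains (the talin entry is the PTB-like FERM lobe), expressed in E. coli at 18°C for 16 h. GST was removed with thrombin and the protein dialysed into 50 mM sodium phosphate pH 7.4 with 1 mM DTT. KD came from a quadratic fit, in technical triplicates.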

The next assay has as its target T7, SNX17 FERM (Mus musculus, UniProt Q8BVL3).
T7 sequence (Q8BVL3 109-388): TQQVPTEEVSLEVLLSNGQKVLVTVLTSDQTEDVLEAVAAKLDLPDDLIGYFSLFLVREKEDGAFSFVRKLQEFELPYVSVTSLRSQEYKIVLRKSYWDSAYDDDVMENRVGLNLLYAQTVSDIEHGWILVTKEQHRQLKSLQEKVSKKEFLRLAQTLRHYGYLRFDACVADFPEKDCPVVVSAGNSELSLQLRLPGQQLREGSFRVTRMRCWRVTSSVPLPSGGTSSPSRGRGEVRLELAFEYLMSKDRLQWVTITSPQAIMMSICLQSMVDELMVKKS
Kind of assay: FP saturation. Type of assay: binding. A digest of the protocol: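 The FERM domain was expressed GST-tagged in E. coli BL21-Gold (DE3) at 18°C. The tag was removed with TEV protease and the protein dialysed into 50 mM sodium phosphate pH 7.4 with 1 mM DTT. Direct FP used 5 nM FITC-labeled peptide with a protein dilution series at room temperature and no preincubation. KD came from a quadratic fit, in technical triplicates.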

Another assay addresses TLN2 PTB (Homo sapiens, UniProt Q9Y4G6). Kind of assay: FP saturation. It is filed as binding. A digest of the protocol: as §3
The next assay deals with T8, FRS2 PTB (Homo sapiens, UniProt Q8WU20).
T8 sequence (Q8WU20 8-136): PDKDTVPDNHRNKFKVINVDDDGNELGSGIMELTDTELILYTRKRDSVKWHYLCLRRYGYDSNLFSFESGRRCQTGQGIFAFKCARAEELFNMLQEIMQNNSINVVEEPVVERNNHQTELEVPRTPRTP
Kind of assay: FP saturation. It is filed as binding. A digest of the protocol:
as §3

The target in the next assay is T9, IRS1 PTB (Homo sapiens, UniProt P35568).
T9 sequence (P35568 157-267): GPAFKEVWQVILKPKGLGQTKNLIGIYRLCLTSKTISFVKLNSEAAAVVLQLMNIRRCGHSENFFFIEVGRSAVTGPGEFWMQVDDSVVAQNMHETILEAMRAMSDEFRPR
Kind of assay: FP saturation. Type of assay: binding. A digest of the protocol:
as §3

The test system of another assay is SARS-CoV-2. Conditions: study repurposing approved compounds; cited from earlier work.
In assay [5] the target is T3, GABARAPL2 ATG8. Kind of assay: FP displacement of FITC-SQSTM1_335–344 from GABARAPL2 ATG8. It is filed as binding. A digest of the protocol: (§4)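 GST-tagged ATG8 domains were expressed in E. coli BL21-Gold (DE3) with 1 mM IPTG at OD600 0.7 for 16 h at 18°C. They were glutathione-bead purified, thrombin-cleaved overnight at 4°C, and dialysed into 50 mM sodium phosphate pH 7.4 with 1 mM DTT. Domain level for displacement was set from FITC-SQSTM1 saturation curves. Unlabeled peptides were in phosphate buffer. FP was read at room temperature and KI calculated.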

The target of assay [6] is T5, MAP1LC3B ATG8. Kind of assay: FP displacement of FITC-SQSTM1_335–344 from MAP1LC3B ATG8. It is filed as binding. A digest of the protocol: as §4
The target of assay [7] is T2, MAP1LC3A ATG8. Kind of assay: FP displacement of FITC-SQSTM1_335–344 from MAP1LC3A ATG8. Type of assay: binding. A digest of the protocol:
as §4

For the next assay, the target named is MAP1LC3C ATG8 (Homo sapiens, UniProt Q9BXW4). Kind of assay: FP displacement of FITC-SQSTM1_335–344 from MAP1LC3C ATG8. It is filed as binding. A digest of the protocol: as §4
Assay [8] deals with T1, GABARAP ATG8. Kind of assay: FP displacement of FITC-SQSTM1_335–344 from GABARAP ATG8. It is filed as binding. A digest of the protocol:
as §4

Square brackets hold non-standard residues; d marks the D form. Peptide text beside a SMILES is read from it. * marks the point of attachment. FITC = O=C1OC2(c3ccc(O)cc3Oc3cc(O)ccc32)c2ccc(NC(=S)*)cc21; pY = N[C@@H](Cc1ccc(OP(=O)(O)O)cc1)C(=O)O; pT = C[C@@H](OP(=O)(O)O)[C@H](N)C(=O)O; pS = N[C@@H](COP(=O)(O)O)C(=O)O

T1 sequence (O95166 2-115): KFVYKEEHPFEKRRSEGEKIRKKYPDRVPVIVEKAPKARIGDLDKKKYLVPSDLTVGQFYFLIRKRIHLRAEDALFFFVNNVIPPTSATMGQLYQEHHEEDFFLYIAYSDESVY
Chain of MAP1LC3C ATG8 (Q9BXW4 2-125): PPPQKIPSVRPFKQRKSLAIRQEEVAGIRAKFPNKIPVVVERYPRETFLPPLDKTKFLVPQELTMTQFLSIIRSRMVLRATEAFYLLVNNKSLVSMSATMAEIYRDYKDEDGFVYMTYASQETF
T3 sequence (P60520 2-115): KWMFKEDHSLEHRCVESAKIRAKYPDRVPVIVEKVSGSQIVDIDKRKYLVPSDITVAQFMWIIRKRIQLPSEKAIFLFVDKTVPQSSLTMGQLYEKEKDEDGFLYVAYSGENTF
Chain of TLN2 PTB (Q9Y4G6 309-401): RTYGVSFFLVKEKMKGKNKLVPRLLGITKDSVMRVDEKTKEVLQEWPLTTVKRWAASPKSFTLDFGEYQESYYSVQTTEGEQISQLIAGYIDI
Chain of FYN SH2 (P06241 142-251): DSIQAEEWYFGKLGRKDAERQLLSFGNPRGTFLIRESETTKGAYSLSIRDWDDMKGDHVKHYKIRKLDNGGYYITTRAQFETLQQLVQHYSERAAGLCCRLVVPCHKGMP
Chain of LYN SH2 (P07948 127-234): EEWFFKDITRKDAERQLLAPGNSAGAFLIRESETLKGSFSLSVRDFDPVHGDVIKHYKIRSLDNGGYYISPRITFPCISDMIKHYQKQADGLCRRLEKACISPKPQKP

For `CC[C@H](C)[C@H](NC(=O)[C@H](CC(=O)O)NC(=O)[C@@H](NC(=O)[C@H](CO)NC(=O)[C@H](C)NC(=O)[C@H](Cc1ccc(O)cc1)NC(=O)[C@@H]1CCCN1C(=O)[C@H](CC(N)=O)NC(=O)[C@H](CCC(=O)O)NC(=O)CNC(=O)[C@H](CO)NC(=O)[C@H](CCCNC(=N)N)NC(=S)Nc1ccc2c(c1)C(=O)OC21c2ccc(O)cc2Oc2cc(O)ccc21)[C@@H](C)CC)C(=O)N[C@@H](CO)C(=O)N[C@@H](CCCCN)C(=O)NCC(=O)N[C@@H](CCC(=O)O)C(N)=O` [ACE2_775–790 Unphos.] ({FITC}-RSGENPYASIDISKGE-NH2), the Kd is more than 100 µM on GABARAP ATG8 [1]; more than 100 µM on MAP1LC3A ATG8 [2]; more than 100 µM at NCK1 SH2; more than 100 µM at GABARAPL2 ATG8 [3]; approximately 60 µM on AP2 μ2; more than 100 µM on FYN SH2. The dissociation constant (Kd) on MAP1LC3B ATG8 [4] and at LYN SH2 was more than 100 µM throughout.
Turning to `C[C@@H](O)[C@H](NC(=O)[C@H](CC(N)=O)NC(=O)[C@H](CCC(N)=O)NC(=O)[C@H](Cc1ccccc1)NC(=O)CNC(=O)[C@@H]1CCCN1C(=O)[C@H](CC(N)=O)NC(=O)[C@H](CC(N)=O)NC(=O)[C@H](CCC(=O)O)NC(=O)CNC(=O)[C@H](CCCCN)NC(=O)[C@H](CO)NC(=S)Nc1ccc2c(c1)C(=O)OC21c2ccc(O)cc2Oc2cc(O)ccc21)C(N)=O` [ACE2_787–798] ({FITC}-SKGENNPGFQNT-NH2), the Kd on DOK1 PTB is more than 100 µM; on SNX17 FERM it was approximately 100 µM; on TLN2 PTB, more than 100 µM; on FRS2 PTB, more than 100 µM; at IRS1 PTB it was more than 100 µM.
For the compound `Cc1cccc(/C=N/Nc2cc(N3CCOCC3)nc(OCCc3ccccn3)n2)c1` [apilimod], the “inhibition of viral replication” value in the assay with SARS-CoV-2 is “potent inhibitor of viral replication”.
As to `CC[C@H](C)[C@H](NC(=O)[C@H](CC(N)=O)NC(=O)[C@@H](NC(=O)[C@H](Cc1ccccc1)NC(=O)[C@@H](NC(=O)[C@H](COP(=O)(O)O)NC(=O)[C@@H](NC(=O)[C@H](C)NC(=O)[C@H](CCC(=O)O)NC(=O)[C@H](CCCCN)NC(C)=O)[C@@H](C)O)[C@@H](C)O)[C@@H](C)O)C(=O)N[C@H](C(=O)N[C@@H](Cc1ccc(O)cc1)C(=O)N[C@@H](CCCNC(=N)N)C(=O)NCC(N)=O)[C@@H](C)O` [pSer^778] (Ac-KEAT[pS]TFTNITYRG-NH2), the Ki on GABARAPL2 ATG8 [5] is 80 ± 5 µM; at MAP1LC3B ATG8 [6], more than 100 µM; at MAP1LC3A ATG8 [7] it was 29.4 ± 0.5 µM; at MAP1LC3C ATG8, 16.1 ± 0.5 µM.
`CC[C@H](C)[C@H](NC(=O)[C@H](CC(N)=O)NC(=O)[C@@H](NC(=O)[C@H](Cc1ccccc1)NC(=O)[C@@H](NC(=O)[C@H](CO)NC(=O)[C@@H](NC(=O)[C@H](C)NC(=O)[C@H](CCC(=O)O)NC(=O)[C@H](CCCCN)NC(C)=O)[C@@H](C)OP(=O)(O)O)[C@@H](C)O)[C@@H](C)O)C(=O)N[C@H](C(=O)N[C@@H](Cc1ccc(O)cc1)C(=O)N[C@@H](CCCNC(=N)N)C(=O)NCC(N)=O)[C@@H](C)O` [pThr^777] (Ac-KEA[pT]STFTNITYRG-NH2): the Ki at MAP1LC3B ATG8 [6] was more than 100 µM; at GABARAP ATG8 [8], 47 ± 3 µM; on MAP1LC3A ATG8 [7] it was more than 100 µM; at MAP1LC3C ATG8, 73 ± 4 µM.
`CC[C@H](C)[C@H](NC(=O)[C@H](CC(N)=O)NC(=O)[C@@H](NC(=O)[C@H](Cc1ccccc1)NC(=O)[C@@H](NC(=O)[C@H](CO)NC(=O)[C@@H](NC(=O)[C@H](C)NC(=O)[C@H](CCC(=O)O)NC(=O)[C@H](CCCCN)NC(C)=O)[C@@H](C)O)[C@@H](C)OP(=O)(O)O)[C@@H](C)O)C(=O)N[C@H](C(=O)N[C@@H](Cc1ccc(OP(=O)(O)O)cc1)C(=O)N[C@@H](CCCNC(=N)N)C(=O)NCC(N)=O)[C@@H](C)O` [pThr^779/pTyr^785] (Ac-KEATS[pT]FTNIT[pY]RG-NH2): the Ki on MAP1LC3B ATG8 [6] was found to be 15 ± 1 µM; on GABARAP ATG8 [8], 17.8 ± 0.8 µM; on MAP1LC3A ATG8 [7], 8.5 ± 0.5 µM; on MAP1LC3C ATG8, 8 ± 2 µM.
For `CC[C@H](C)[C@H](NC(=O)[C@H](CC(N)=O)NC(=O)[C@@H](NC(=O)[C@H](Cc1ccccc1)NC(=O)[C@@H](NC(=O)[C@H](CO)NC(=O)[C@@H](NC(=O)[C@H](C)NC(=O)[C@H](CCC(=O)O)NC(=O)[C@H](CCCCN)NC(C)=O)[C@@H](C)O)[C@@H](C)OP(=O)(O)O)[C@@H](C)O)C(=O)N[C@H](C(=O)N[C@@H](Cc1ccc(O)cc1)C(=O)N[C@@H](CCCNC(=N)N)C(=O)NCC(N)=O)[C@@H](C)O` [pThr^779] (Ac-KEATS[pT]FTNITYRG-NH2), the inhibition constant (Ki) on GABARAPL2 ATG8 [5] is more than 100 µM; at MAP1LC3B ATG8 [6] it was more than 100 µM; on MAP1LC3A ATG8 [7], more than 100 µM; on MAP1LC3C ATG8, 82 ± 3 µM.
For the compound `CC[C@H](C)[C@H](NC(=O)[C@H](CC(N)=O)NC(=O)[C@@H](NC(=O)[C@H](Cc1ccccc1)NC(=O)[C@@H](NC(=O)[C@H](CO)NC(=O)[C@@H](NC(=O)[C@H](C)NC(=O)[C@H](CCC(=O)O)NC(=O)[C@H](CCCCN)NC(C)=O)[C@@H](C)O)[C@@H](C)O)[C@@H](C)O)C(=O)N[C@H](C(=O)N[C@@H](Cc1ccc(OP(=O)(O)O)cc1)C(=O)N[C@@H](CCCNC(=N)N)C(=O)NCC(N)=O)[C@@H](C)O` [pTyr^785] (Ac-KEATSTFTNIT[pY]RG-NH2), the Ki at GABARAPL2 ATG8 [5] amounted to 89 ± 12 µM; on MAP1LC3B ATG8 [6], 81 ± 2 µM; on MAP1LC3A ATG8 [7] it was 38 ± 2 µM; on MAP1LC3C ATG8, 83 ± 4 µM.

The record behind these values is PMC7928716 (Science Signaling, 2021).
